From PubChem BioAssay AID720574 (Broad Institute, 2013)
Among all 96,000 compounds or so, about 140 (0.15%) were called active. The sample holds actives, similar compounds and a random draw of the others, so the mix is not that of the screen. Unmarked numbers belong to inactive results.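 How the source made its calls: active means mean replicate inhibition above about 25%, with at least 55% of replicates also reaching it (limit read from the data, passing the limit was not always enough); inconclusive means only one of those two conditions met; inactive means neither condition met.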

target: Lysine-specific demethylase 4C (Homo sapiens) (UniProt Q9H3R0); assay: inhibitors of GASC-1 (KDM4C) histone demethylase, primary screen, biochemical, single concentration HTS (AID 720574); settings: GST-KDM4C 2-372, H3K9me3 peptide, LANCE TR-FRET; at 12.5 µM; stronger effect = higher value
Summary of the method: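 Material: N-terminal GST-fused human GASC-1 (KDM4C) fragment, residues 2-372. Input: 10 nM enzyme. Incubation: enzyme reaction 30 min, then detection 60 min, both room temperature. Doses: one test concentration per compound. Read-out basis: inhibition from TR-FRET ratio decrease. Detection: LANCE TR-FRET, excitation 340 nm, emissions 618 and 671 nm.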

Sequence of Lysine-specific demethylase 4C (Homo sapiens) (Q9H3R0 2-372 limits assumed): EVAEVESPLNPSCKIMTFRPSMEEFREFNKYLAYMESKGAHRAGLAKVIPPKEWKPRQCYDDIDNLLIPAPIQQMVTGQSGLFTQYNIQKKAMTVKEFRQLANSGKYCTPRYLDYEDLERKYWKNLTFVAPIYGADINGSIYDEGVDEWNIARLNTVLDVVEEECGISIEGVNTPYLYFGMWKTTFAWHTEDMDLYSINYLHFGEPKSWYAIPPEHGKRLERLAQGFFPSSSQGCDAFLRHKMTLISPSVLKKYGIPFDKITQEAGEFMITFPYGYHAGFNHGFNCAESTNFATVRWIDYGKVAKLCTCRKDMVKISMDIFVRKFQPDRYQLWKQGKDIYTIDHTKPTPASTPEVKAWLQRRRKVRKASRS

Row | Compound | inhibition
1 | C[C@@H]1CN([C@@H](C)CO)C(=O)c2cc(C#C[C@@H](C)O)cnc2O[C@H]1CN(C)CC1CCOCC1 | 4.17%
2 | COc1ccccc1S(=O)(=O)N[C@@H]1C=C[C@H](CC(=O)NCc2cccc(F)c2)O[C@H]1CO | -0.0955%
3 | COc1cccc(-c2ccc([C@@H]3[C@@H](CO)N4C(=O)CN(C(=O)C5CCCCC5)C[C@H]34)cc2)c1 | -0.874%
4 | CC(C)(C)[S@@](=O)N1Cc2cc(C(=O)N3CCOCC3)nc(-c3cccc(-c4ccc(C#N)cc4)c3)c2[C@H]1CCO | 1.6%
5 | COc1ccc2c3c(n(C)c2c1)[C@@H](CO)N(C(=O)CN1CCOCC1)CC31CN(C(=O)CC2CC2)C1 | -1.48%
6 | CCNC(=O)Nc1ccc2c(c1)C(=O)N(C)[C@H]1CC[C@@H](CC(=O)N[C@@H](C)c3ccccc3)O[C@H]1CO2 | 0.198%
7 | O=C(Cc1ccncc1)N[C@@H]1CC[C@H](CCn2cc(-c3ccccc3F)nn2)O[C@H]1CO | -1.33%
8 | COc1ccccc1S(=O)(=O)N[C@@H]1CC[C@@H](CCn2cc(C3CCCCC3)nn2)O[C@H]1CO | 0.124%
9 | COc1ccc2c3c(n(C)c2c1)[C@H](CO)N(C(=O)NC(C)C)CC31CCN(C(=O)NC(C)C)CC1 | 0.238%
10 | CS(=O)(=O)N1CC2(C1)[C@H](c1ccccc1)[C@@H](CO)N2C(=O)c1ccccc1 | -0.995%
11 | N[C@@H]1CC[C@H](CCn2cc(C3CC3)nn2)O[C@@H]1CO | 57.3% (active)
12 | COCC(=O)N1CC2(C1)CN(C(=O)COC)[C@@H](CO)c1c2c2ccc(OC)cc2n1C | 2.79%
13 | C[C@H]1CCCCO[C@@H](CN(C)C(=O)Nc2cccc3ccccc23)[C@@H](C)CN([C@@H](C)CO)C(=O)c2cc(NS(=O)(=O)c3cn(C)cn3)ccc2O1 | -7.92%
14 | C/C=C/c1ccc([C@@H]2[C@@H](CO)N(C(=O)CN(C)C)C23CN(C(=O)C2CCCC2)C3)cc1 | 0.163%
15 | CO[C@@H]1CN(C)C(=O)c2cc(NC(=O)C3CC3)ccc2OC[C@H](C)N(Cc2ccc(F)cc2)C[C@@H]1C | -0.0715%
16 | CC(C)NC(=O)N1[C@H](CNC(=O)CN(C)C)[C@@H](c2ccccc2)[C@@H]1CO | -0.351%
17 | COc1ccc(CN(C)C[C@@H]2Oc3ccc(NC(=O)Nc4ccc(F)cc4)cc3CC(=O)N([C@@H](C)CO)C[C@H]2C)cc1 | -0.133%

Row | Compound | inhibition
18 | COc1ccc2c3c(n(C)c2c1)[C@H](CO)N(C(=O)NC(C)C)CC31CN(CC2CCCCC2)C1 | -0.934%
19 | O=C(C[C@H]1CC[C@@H]2[C@H](COC[C@H](O)CN2Cc2ccccc2F)O1)NC1CCC1 | 1.48%
20 | CCNC(=O)C[C@@H]1CC[C@@H]2[C@H](COc3ccc(NS(=O)(=O)c4ccccc4C)cc3C(=O)N2C)O1 | 2.37%
21 | C[C@H](CO)N1C[C@H](C)[C@@H](CN(C)Cc2ccc(-c3ccccc3)cc2)Oc2ccc(NC(=O)Cn3cnnn3)cc2C1=O | -1.72%
22 | CCCN1[C@@H]2c3ccc(-c4ccccc4)c(=O)n3C[C@@H]2[C@@H](CO)[C@@H]1C(=O)N(C)C | 0.941%
23 | CO[C@@H]1CN(C)C(=O)c2cc(NC(=O)c3cccc(Oc4ccccc4)c3)ccc2OC[C@H](C)NC[C@@H]1C | -0.467%
24 | COc1ccc2c3c([nH]c2c1)[C@@H](CO)N(Cc1ccccc1)CC31CCN(Cc2cncnc2)CC1 | -1.85%
25 | CCC(=O)Nc1ccc2c(c1)C(=O)N(C)[C@H]1CC[C@H](CC(=O)NCCOC)O[C@@H]1CO2 | 1.02%
26 | C/C=C/c1ccc([C@@H]2[C@H](CO)N(CC3CCOCC3)C23CN(S(=O)(=O)CC)C3)cc1 | 0.162%
27 | COc1ccc(S(=O)(=O)N[C@H]2CC[C@H](CCn3cc(C(C)C)nn3)O[C@@H]2CO)cc1 | 0.0615%
28 | COc1ccc(S(=O)(=O)N(C)C[C@H]2Oc3c(NC(=O)CCCCCC(=O)Nc4ccccc4N)cccc3C(=O)N([C@H](C)CO)C[C@H]2C)cc1 | 0.35%
29 | C[C@@H]1CN([C@@H](C)CO)C(=O)Cc2cc(NC(=O)Nc3ccc4c(c3)OCO4)ccc2O[C@H]1CN(C)S(=O)(=O)c1ccccc1 | -0.169%
30 | CN1C(=O)c2cc(NC(=O)C3CCC3)ccc2OC[C@@H]2O[C@@H](CC(=O)NCCc3ccncc3)CC[C@H]21 | 1.45%
31 | CCCC#Cc1ccc([C@H]2[C@H](CO)N3C(=O)CN(C(=O)c4ccc(F)cc4)C[C@@H]23)cc1 | 0.883%
32 | COc1cccc(S(=O)(=O)N[C@@H]2C=C[C@H](CC(=O)NC3CCC3)O[C@@H]2CO)c1 | -0.615%
33 | CCCC#Cc1ccc([C@@H]2[C@@H](CO)N3C(=O)CN(C(=O)Nc4ccc(F)cc4)C[C@@H]23)cc1 | -0.912%
34 | O=C(CC1CC1)N1[C@@H]2CN(S(=O)(=O)c3ccccc3F)c3ccccc3[C@@H]2[C@@H]1CO | 2%
